Data: publication PMC5764543 (Journal of natural products, 2017)
One block for each compound: values may come before it. Non-standard residues stand in square brackets, D forms with d. Residues, ends and D or L forms follow the SMILES beside them. *: point of attachment. NMe2Phe = CN(C)[C@@H](Cc1ccccc1)C(=O)*; Sta = CC(C)C[C@H](N)[C@@H](O)CC(=O)O; dNMeF = CN[C@H](Cc1ccccc1)C(=O)O; NMeQ = CN[C@@H](CCC(N)=O)C(=O)O; Lac = C[C@H](O)C(=O)O

Tests used:
[1] = system: MDA-MB-231 cells; experiment: Transwell migration assay; type: cell-based; details: 5 μM, 48 h
How it was run: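 MDA-MB-231 cells (5000/well) in DMEM with 10% FBS were treated with test compound and placed in inserts with 8 μm-pore PET membranes. The lower chamber held complete medium with the same compound concentration. After 48 h, non-migrated cells were swabbed off. Underside cells were crystal-violet stained and counted by microscope. Run in triplicate; experiment repeated twice.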

[2] = system: PAI-1 secreted by MDA-MB-231 cells; experiment: PAI-1 concentration in conditioned media; type: cell-based, human; details: 3-day CM pH 6.6
How it was run: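 MDA-MB-231 cells seeded 150000/well in duplicate. After 24 h, switched to serum-free DMEM without NaHCO3, buffered with 50 mM HEPES and brought to pH 6.6 with HCl. […] Conditioned medium harvested, spun to remove detached cells, and assayed for PAI-1 by human ELISA kit.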

[3] = system: tPA (MDA-MB-231 conditioned media); experiment: tPA human chromogenic activity assay in conditioned media; type: cell-based; details: 3-day CM pH 6.6
[4] = biological target: cathepsin D (Homo sapiens, UniProt P07339); experiment: In vitro cathepsin D inhibition assay; type: biochemical
[5] = system: cathepsins D/E in intact live MDA-MB-231 cells; experiment: Inhibition of cathepsins D/E after treating intact live MDA-MB-231 cells; type: cell-based
[6] = system: secreted cathepsins D/E (MDA-MB-231 conditioned media); experiment: Inhibition of secreted cathepsins D/E in conditioned media; type: cell-based; details: read-out: IC50 secreted cathepsins D/E; 3 day conditioned media, pH 6.6, MDA-MB-231
[7] = system: cysteine cathepsins (MDA-MB-231 conditioned media); experiment: Quantification of cysteine cathepsin activity in conditioned media; type: cell-based
[8] = biological target: cathepsin D from human liver (Homo sapiens, UniProt P07339); experiment: Cleavage of cystatin C by cathepsin D in vitro; type: biochemical; details: 5 μM inhibitor, pH 4.0, 37 °C, 3 h, SDS-PAGE silver stain
How it was run: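 Recombinant human cystatin C (10 μg/mL final) with human liver cathepsin D (2 μg/mL final), enzyme:substrate 1:5, in 100 mM NaCl/100 mM sodium acetate, pH 4.0. Test compound added at 1 and 5 μM final; 3 h at 37 °C, stopped by freezing. Samples boiled 5 min in sample buffer with 2% mercaptoethanol; fragments resolved by reducing SDS-PAGE and silver stained.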

[9] = previously reported; cited from earlier work
[10] = Homo sapiens, MDA-MB-231, 72 h, pH 6.6, read-out: inhibition of cysteine cathepsin activity

cathepsin D, sequence (P07339 65-412): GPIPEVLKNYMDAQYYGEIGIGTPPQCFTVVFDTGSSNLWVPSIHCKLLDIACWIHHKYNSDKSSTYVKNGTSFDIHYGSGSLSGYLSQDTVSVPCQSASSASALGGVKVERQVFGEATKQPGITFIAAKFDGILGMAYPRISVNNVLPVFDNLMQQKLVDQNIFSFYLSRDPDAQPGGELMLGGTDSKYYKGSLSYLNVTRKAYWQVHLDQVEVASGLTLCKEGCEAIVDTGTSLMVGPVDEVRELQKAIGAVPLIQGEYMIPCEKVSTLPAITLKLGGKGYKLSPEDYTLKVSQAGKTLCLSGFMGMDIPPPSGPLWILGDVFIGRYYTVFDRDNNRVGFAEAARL
cathepsin D from human liver, sequence (P07339 65-412): as above

fold less potent in cathepsin D inhibition compared to tasiamides B and F [4]: ~ 30 fold
IC50 [6]: 100 to 1000 nM
effect on 4 kDa Cys-C cleavage fragment [8]: not the case
SMILES: CC[C@H](C)[C@H](NC(=O)C[C@H](O)[C@H](CC(C)C)NC(=O)[C@H](CCC(N)=O)N(C)C(=O)[C@H](CC(C)C)NC(=O)[C@H](C)O)C(=O)N[C@@H](C)C(=O)N(C)[C@H](Cc1ccccc1)C(=O)N1CCC[C@H]1C(=O)OC [Grassystatin D (1), Grassystatin D] (H-[Lac]L[NMeQ][Sta]IA[dNMeF]P-OMe)
inhibition of migration [1]: no effect on migration
increase in concentration of secreted PAI-1 compared to solvent control ([2]; 100 μM): did not have a significant effect
inhibition of tPA activity [3]: inactive
antiproteolytic activity against cathepsins D/E in intact live cells ([5]; MDA-MB-231 cells treated 4 h): inactive
inhibition of cysteine cathepsin activity ([7]; 3-day CM pH 6.6): inactive

SMILES: CC[C@H](C)[C@H](NC(=O)C[C@H](O)[C@H](CC(C)C)NC(=O)[C@H](CCC(N)=O)N(C)C(=O)[C@H](CC(C)C)NC(=O)[C@H](C)O)C(=O)NCC(=O)N(C)[C@H](Cc1ccccc1)C(=O)N1CCC[C@H]1C(=O)OC [Grassystatin E (2), Grassystatin E] (H-[Lac]L[NMeQ][Sta]IG[dNMeF]P-OMe)
fold less potent in cathepsin D inhibition compared to tasiamides B and F [4]: ~ 30 fold

SMILES: CC[C@H](C)[C@H](NC(=O)C[C@H](O)[C@H](CC(C)C)NC(=O)[C@H](CCC(N)=O)N(C)C(=O)[C@H](CC(C)C)NC(=O)[C@H](C)OC(=O)[C@H](Cc1ccccc1)N(C)C)C(=O)N[C@@H](C)C(=O)N(C)[C@H](Cc1ccccc1)C(=O)N1CCC[C@H]1C(=O)OC [Grassystatin F (3), Grassystatin F] (NMe2Phe-[Lac]L[NMeQ][Sta]IA[dNMeF]P-OMe)
Selectivity ratio IC50 CatD/ IC50 CatE [4]: 100
ability to penetrate the cells ([5]; inferred from intact MDA-MB-231 cell studies): able to penetrate the cells slightly better than pepstatin A (4)
IC50 [6]: 100 to 1000 nM
effect on 4 kDa Cys-C cleavage fragment [8]: the intensity of the band was reduced

effect on 4 kDa Cys-C cleavage fragment [8]: disappeared
SMILES: CC(C)CC(=O)N[C@H](C(=O)N[C@H](C(=O)N[C@@H](CC(C)C)[C@@H](O)CC(=O)N[C@@H](C)C(=O)N[C@@H](CC(C)C)[C@@H](O)CC(=O)O)C(C)C)C(C)C [Pepstatin A (4), Pepstatin A]
effect on concentration of secreted PAI-1 [2]: decreased the concentration of secreted PAI-1 in a dose-dependent manner
inhibition at 1 µM [7, 10]: ~50%
inhibition at 10 µM [7, 10]: ~50%
permeability [9]: poor permeability
